Bioassay records (PubChem BioAssay)
Most compounds without a hit are left out; they make up all but 2.1% or so of the library.
PKA-R1A activ: activates the PKA-R1A holoenzyme complex; P00514+P68181; PKA-R1A dissociation, Cy5-IP20 fluorescence polarization; scaled: DMSO 0%, 113 µM cGMP 100%; activation, % at 11.4 µM; hit rate 0.083% among 340,000; AID 504707;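 active means percent activation above the mean of all tested compounds plus 3 SD, cut at about 19% in these data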;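 further: higher means more PKAc released from R1A so a rise in polarization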
VIM-2 inhibitor: blocks Pseudomonas aeruginosa VIM-2 metallo-beta-lactamase. hit rate 0.89% among 290,000. purified VIM-2, nitrocefin hydrolysis, epi-absorbance fluorescence. AID 1527. inhibition, % at 5.6 µM;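 active means inhibition above the mean of all tested compounds plus 3 SD, cutoff set per screening run, cut at about 7.5% in these data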;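 further: red hydrolysis product quenches plate fluorescence so inhibitors raise well fluorescence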
bovine MsrA act: bovine methionine sulfoxide reductase A activation. activation, % at 10.6 µM. hit rate 0.3% among 360,000. purified bovine MsrA, absorbance read-out; in the data active means activation above about 7.5%
IMP-1 inh: blocks Pseudomonas aeruginosa IMP-1 metallo-beta-lactamase | purified IMP-1, nitrocefin hydrolysis, epi-absorbance fluorescence | inhibition, % at 5.6 µM | hit rate 0.45% among 290,000 | AID 1556;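 active means inhibition above the mean plus 3 SD of all compounds in the same screening run, cut at about 4.5% in these data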
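Material – recombinant IMP-1 enzyme, purified · Amount – IMP-1 0.2 nM before substrate addition · Medium – HEPES buffer pH 7.1 with ZnSO4 and Brij 35 · Timing – 25 °C, 15 min preincubation, 25 min reaction · Measured by – plate fluorescence quenching by hydrolysis product, ex 480/em 530 nm · Read-out – percent enzyme inhibition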
MsrA inhibitor: inhibits bovine methionine sulfoxide reductase A | purified bovine MsrA, absorbance read-out | hit rate 0.75% among 360,000 | inhibition, % at 15.5 µM
PKA-R2B activ: activates the human PKA-R2B holoenzyme complex; P22694+P31323; PKA-R2B holoenzyme dissociation, Cy5-IP20 fluorescence polarization; R2B truncated from residue 108, S112A mutant; 0% DMSO only, 100% 113 µM cGMP; activation, % at 11.4 µM; hit rate 0.079% among 340,000; AID 504700;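 active means activation above a cutoff set at the mean over all compounds plus 3 SD, cut at about 18% in these data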;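 further: higher means more holoenzyme dissociation and a rise in polarization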
Target sequence (P31323 whole entry, looked up, other chains not shown, the tested form may be a part): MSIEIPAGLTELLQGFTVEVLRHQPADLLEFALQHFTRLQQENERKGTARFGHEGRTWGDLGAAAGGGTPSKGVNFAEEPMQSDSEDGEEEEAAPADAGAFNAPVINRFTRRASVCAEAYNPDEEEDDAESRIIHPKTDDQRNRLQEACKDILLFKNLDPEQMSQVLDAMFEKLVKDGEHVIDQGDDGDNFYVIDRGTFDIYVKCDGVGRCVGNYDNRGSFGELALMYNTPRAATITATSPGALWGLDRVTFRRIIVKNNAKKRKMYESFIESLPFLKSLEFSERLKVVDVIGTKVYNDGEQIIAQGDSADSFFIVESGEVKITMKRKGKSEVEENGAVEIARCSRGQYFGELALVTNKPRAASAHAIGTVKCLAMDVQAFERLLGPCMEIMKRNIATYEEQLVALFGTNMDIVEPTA
MsrA conf: confirmation of bovine MsrA inhibitors. shares compounds with MsrA inhibitor. purified bovine MsrA, absorbance read-out. inhibition, % at 15.5 µM. hit rate 41% among 2,300;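 further: coupled to thioredoxin reductase with NADPH and selenocystamine and DMSO as substrate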
Of the large screens only hits and unclear results are named; the others gave an inactive call (follow-up assays come after a bar, where shown). Unless noted, no stated cut-off is given here; in the data, active means inhibition above about 4.5%; inactive means the rest.

O=C(OCc1cn([C@@H]2CN(C(=O)c3cccs3)[C@@H](c3ccc(Cl)cc3)C[C@H]2O)nn1)c1ccccc1	none (no result: VIM-2 inhibitor, IMP-1 inh)
COc1ccc(-n2sc3ccccc3c2=O)cc1	none (no result: VIM-2 inhibitor, IMP-1 inh)
CCOC(=O)CSc1nc(=O)n2ccc(C)cc2n1	MsrA inhibitor 4.7 | MsrA conf inactive
COc1ccc(/C=C2\SC(=O)N(CC(=O)NN3CCN(C)CC3)C2=O)cc1OC	MsrA inhibitor 4.9 | MsrA conf inactive
CCN(CC)C(=O)c1sc2nc(Cc3ccccc3)[nH]c(=O)c2c1C	none
O=C(Nc1ccc2[nH]c(=S)sc2c1)c1ccccc1	MsrA inhibitor 5.1 | MsrA conf inactive
O=C(CNc1ccc(Cl)c(C(F)(F)F)c1)N1CCN(S(=O)(=O)c2ccccc2)CC1	none (no result: VIM-2 inhibitor, IMP-1 inh)
Cn1ccnc1Sc1cc(NCCCO)c([N+](=O)[O-])c2nonc12	MsrA inhibitor 5.7 | MsrA conf inactive
O=c1oc2ccccc2c2c1ncn2CCN1CCOCC1	none
O=C(COC(=O)/C=C/c1ccc(F)cc1)NC(=O)NCc1ccccc1	none (no result: VIM-2 inhibitor, IMP-1 inh)
O=C1NC[C@H](CCCCN2CCN(Cc3ccccc3)C(=O)C2=O)N(CCc2ccc(O)cc2)C1=O	none (no result: PKA-R1A activ, VIM-2 inhibitor, IMP-1 inh, PKA-R2B activ)
COc1ccc(/C=C2\SC(N)=NC2=O)cc1Br	MsrA inhibitor 4.7 | MsrA conf inactive
Cc1cccc(NC(=O)C2=C(O)c3ccccc3N(C)S2(=O)=O)c1	none
CCCCCC(=O)N/N=C/c1cc(Br)c(O)c(OC)c1	MsrA inhibitor 5.5 | MsrA conf inactive
CC(=O)Oc1cc(C)cc2oc(=O)cc(-c3ccccc3)c12	MsrA inhibitor 9.1 | MsrA conf inactive
COc1cc(/C=N/N=C(\N)c2nonc2N)cc(OC)c1O	none
O=[N+]([O-])c1ccccc1/C=N/n1c(-c2ccccc2)n[nH]c1=S	none
O=C(c1ccc([N+](=O)[O-])o1)N1CCc2ccccc2C1	none
C#CCn1c(=NC(=O)c2ccc(S(=O)(=O)N3CCCc4ccccc43)cc2)sc2cc(S(N)(=O)=O)ccc21	MsrA inhibitor 5.3 | MsrA conf inactive
CN(C)c1ccc(/C=N/Nc2ccc(-n3ccnc3)nn2)cc1	VIM-2 inhibitor 8.2, MsrA inhibitor 6.0 | MsrA conf inactive
COc1cccc(N/N=C(\C#N)S(=O)(=O)C(C)(C)C)c1	MsrA inhibitor 4.7 (no result: PKA-R1A activ, PKA-R2B activ) | MsrA conf inactive
CCN1C(=O)[C@H]2[C@H]3CN=C(SCc4ccc(Cl)cc4)N3[C@@](CC)(C(=O)OC)[C@H]2C1=O	none (no result: VIM-2 inhibitor, IMP-1 inh)
CC1(C)CCCN(C(=O)c2coc(=O)c(Br)c2)C1	MsrA inhibitor 4.9 | MsrA conf inactive
O=C1CC(C(=O)Nc2ccc(Cl)cc2)S/C(=N\N=C\c2ccco2)N1 (stereo unspecified)	MsrA inhibitor 5.6 | MsrA conf inactive
O=C(N/N=C/c1ccc(-c2ccccc2C(=O)O)o1)c1cccs1	MsrA inhibitor 6.8 | MsrA conf 4.6
CCCCCc1nnc(NC(=O)c2ccc3nc[nH]c3c2)s1	none (no result: VIM-2 inhibitor, IMP-1 inh)
COc1cc(/C=N/NC(=O)c2ccc3nc[nH]c3c2)ccc1O	none
CCOc1ccc2nc(N3C(=O)CNC3=S)sc2c1	MsrA inhibitor 7.3 | MsrA conf 4.6
N#Cc1[nH]nc2nc[nH]c(=O)c12	none (no result: PKA-R1A activ, VIM-2 inhibitor, bovine MsrA act, IMP-1 inh, PKA-R2B activ)
O=C(Nc1nc2ccccc2[nH]1)c1ccc(Br)o1	MsrA inhibitor 4.8 | MsrA conf inactive
COc1ccc(/C=N/N=C2/NC(=O)CC(C(=O)O)S2)cc1 (stereo unspecified)	MsrA inhibitor 5.0 | MsrA conf inactive
O=C(COC(=O)c1ccc(O)cc1)NC(=O)NCc1ccccc1	none (no result: VIM-2 inhibitor, IMP-1 inh)
COc1ccc(/C=N/N2C(=O)C3C4C=CC(C4)C3C2=O)cc1[N+](=O)[O-] (stereo unspecified)	MsrA inhibitor 8.4 | MsrA conf 8.2
O=Cc1ccc(-c2ccc(C(=O)O)cc2)o1	MsrA inhibitor 7.2 | MsrA conf inactive
Cc1ccccc1CN(C)C[C@@H]1OCc2cnnn2CCCC(=O)N([C@H](C)CO)C[C@H]1C	none (no result: VIM-2 inhibitor, IMP-1 inh)
Cc1noc(C)c1C(=O)N1CCC1(C)C(=O)NS(=O)(=O)c1ccc(Cl)cc1 (stereo unspecified)	none (no result: PKA-R1A activ, VIM-2 inhibitor, IMP-1 inh, PKA-R2B activ)
CCCC(=O)Nc1cc(C)c(NC(=O)Cc2ccccc2)cn1	none (no result: PKA-R1A activ, bovine MsrA act, PKA-R2B activ)
Cc1ccccc1OC(=O)c1cccc(S(=O)(=O)N2CCN(C)CC2)c1	none (no result: VIM-2 inhibitor, IMP-1 inh)
C[C@H]1CN([C@@H](C)CO)C(=O)c2cccc(NC(=O)C3CC3)c2O[C@H]1CN(C)S(=O)(=O)c1cccs1	none (no result: VIM-2 inhibitor, IMP-1 inh)
N#CC1=C(N)Oc2ccc3ccc(O)cc3c2C1c1cccnc1 (stereo unspecified)	MsrA inhibitor 6.7 | MsrA conf 6.6
COc1cc(C(O)c2nc(-c3cccc4cccnc34)cs2)ccc1F (stereo unspecified)	none (no result: PKA-R1A activ, VIM-2 inhibitor, IMP-1 inh, PKA-R2B activ)
CCn1cc(/C=C(\NC(=O)c2ccccc2F)C(=O)NCCN2CCOCC2)c2ccccc21	MsrA inhibitor 5.3 | MsrA conf inactive
CCC(=O)NCCc1c[nH]c2ccccc12	none
C[C@@H]1CN([C@H](C)CO)C(=O)c2cc(NC(=O)Nc3ccc(F)cc3)ccc2O[C@@H](C)CCCCO[C@@H]1CN(C)C(=O)CCCN(C)C	none (no result: PKA-R1A activ, VIM-2 inhibitor, bovine MsrA act, IMP-1 inh, PKA-R2B activ)
O=C(O)/C(=C\c1ccc(-c2ccc(F)cc2)o1)c1ccccc1	MsrA inhibitor 4.7 | MsrA conf inactive
O=Cc1ccc2oc3nc4n(c(=O)c3c(=O)c2c1)CCCS4	MsrA inhibitor 6.6 | MsrA conf inactive
COc1ccc(NC(=O)COc2cccc3c2CCN(Cc2cccnc2)C3=O)cc1	none
COc1cccc2c1C1COC3C4CC(C(=O)O)C(C(C2)N13)N4C (stereo unspecified)	none (no result: VIM-2 inhibitor, IMP-1 inh)
Oc1oc(-c2ccco2)nc1C=Nc1cccc(Cl)c1	none
Cc1cc(OC(C)C)c2c(-c3ccccc3)cc(=O)oc2c1	MsrA inhibitor 25.9 | MsrA conf 21.5
CN(C)c1ccc(/C=N/NC(=O)c2ccc3nc[nH]c3c2)cc1	MsrA inhibitor 4.9 | MsrA conf 4.9
CCCCC(=O)NNC(=S)NC(=O)c1ccc(C)cc1	none
CN1c2ccccc2C(O)=C(C(=S)Nc2ccc(Cl)cc2)S1(=O)=O	MsrA inhibitor 5.4 | MsrA conf 6.0
COc1cc(/C=N/NC(=O)C(=O)NCc2ccco2)cc(Br)c1O	MsrA inhibitor 6.0 | MsrA conf inactive
CCS(=O)(=O)N1CCN(c2ccc([N+](=O)[O-])c(NCc3cccnc3)c2)CC1	MsrA inhibitor 5.4 | MsrA conf inactive
Cc1ccc(C)c(S(=O)(=O)/N=C(/Nc2ccccc2)c2ccccc2)c1	none (no result: VIM-2 inhibitor, IMP-1 inh)
